Activity, IC50 and Ki data for 20 molecules are collected here from ChEMBL document CHEMBL4602736, “Progress in the Field of Aldehyde Dehydrogenase Inhibitors: Novel Imidazo[1,2-a]pyridines against the 1A Family” (ACS Med Chem Lett, 2020).

Assay [1] has as its target T1, Aldehyde dehydrogenase 1A1 (Homo sapiens) (UniProt P00352).
T1 sequence (whole entry): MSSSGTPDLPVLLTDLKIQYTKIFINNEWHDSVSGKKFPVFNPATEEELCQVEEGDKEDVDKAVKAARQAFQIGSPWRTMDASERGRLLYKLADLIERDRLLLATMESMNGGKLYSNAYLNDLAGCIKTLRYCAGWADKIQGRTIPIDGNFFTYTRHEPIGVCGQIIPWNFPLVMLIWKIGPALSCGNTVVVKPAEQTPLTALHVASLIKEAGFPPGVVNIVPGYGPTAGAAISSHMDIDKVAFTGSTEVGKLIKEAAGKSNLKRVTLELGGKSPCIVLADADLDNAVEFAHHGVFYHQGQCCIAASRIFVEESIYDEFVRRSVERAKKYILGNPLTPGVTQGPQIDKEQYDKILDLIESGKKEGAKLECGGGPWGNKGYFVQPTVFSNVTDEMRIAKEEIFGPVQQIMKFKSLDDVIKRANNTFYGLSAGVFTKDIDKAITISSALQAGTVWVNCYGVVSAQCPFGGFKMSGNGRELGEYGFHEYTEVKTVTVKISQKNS
The assay is described as follows: Inhibition of human recombinant ALDH1A1 assessed as remaining enzyme activity at 25 uM pre-incubated for 5 mins before acetaldehyde addition by continuous spectrometric assay relative to control. The method in brief:
(§1)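 Preliminary single-concentration screen at 25 μM against human recombinant ALDH1A1, ALDH1A2 and ALDH1A3, scored as residual enzyme activity versus control.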

The target in assay [2] is T2, Retinal dehydrogenase 2 (Homo sapiens) (UniProt O94788).
T2 sequence (whole entry): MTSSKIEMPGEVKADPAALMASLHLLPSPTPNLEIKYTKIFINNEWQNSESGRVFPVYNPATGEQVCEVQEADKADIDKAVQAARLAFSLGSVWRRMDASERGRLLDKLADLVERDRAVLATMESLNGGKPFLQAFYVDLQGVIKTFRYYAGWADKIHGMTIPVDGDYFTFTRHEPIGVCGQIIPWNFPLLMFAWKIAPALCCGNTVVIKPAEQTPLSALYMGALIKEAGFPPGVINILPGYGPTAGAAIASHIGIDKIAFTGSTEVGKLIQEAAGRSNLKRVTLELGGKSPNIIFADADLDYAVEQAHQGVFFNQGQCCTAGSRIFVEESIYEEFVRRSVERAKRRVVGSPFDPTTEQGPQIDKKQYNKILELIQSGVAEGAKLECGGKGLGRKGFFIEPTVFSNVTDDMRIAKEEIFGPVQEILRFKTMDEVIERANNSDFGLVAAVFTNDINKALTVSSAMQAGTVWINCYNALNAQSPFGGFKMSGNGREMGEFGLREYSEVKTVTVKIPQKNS
The assay can be described thus: Inhibition of human recombinant ALDH1A2 assessed as remaining enzyme activity at 25 uM pre-incubated for 5 mins before acetaldehyde addition by continuous spectrometric assay relative to control. In outline: as §1

Assay [3] concerns the target T3, Retinaldehyde dehydrogenase 3 (Homo sapiens) (UniProt P47895).
T3 sequence (whole entry): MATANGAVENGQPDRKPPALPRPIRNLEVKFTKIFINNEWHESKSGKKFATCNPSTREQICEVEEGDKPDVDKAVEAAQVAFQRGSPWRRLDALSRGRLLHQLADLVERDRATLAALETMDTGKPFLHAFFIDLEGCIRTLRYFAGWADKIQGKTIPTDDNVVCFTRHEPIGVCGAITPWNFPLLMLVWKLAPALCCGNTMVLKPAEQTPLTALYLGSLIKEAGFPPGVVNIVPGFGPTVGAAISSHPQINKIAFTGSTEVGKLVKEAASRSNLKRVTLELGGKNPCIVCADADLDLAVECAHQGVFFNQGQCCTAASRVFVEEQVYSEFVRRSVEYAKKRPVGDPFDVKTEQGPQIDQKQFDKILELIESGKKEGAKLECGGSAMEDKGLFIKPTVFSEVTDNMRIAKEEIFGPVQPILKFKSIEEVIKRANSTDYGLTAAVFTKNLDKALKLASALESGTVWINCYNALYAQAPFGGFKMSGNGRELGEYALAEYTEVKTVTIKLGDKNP
The assay can be described thus: Inhibition of human recombinant ALDH1A3 assessed as remaining enzyme activity at 25 uM pre-incubated for 5 mins before acetaldehyde addition by continuous spectrometric assay relative to control. The method in brief:
as §1

Assay [4] addresses T4, Retinaldehyde dehydrogenase 3 (Homo sapiens, UniProt P47895).
T4 sequence (P47895 whole entry): T3 sequence (whole entry)
The assay can be described thus: Inhibition of human recombinant ALDH1A3 pre-incubated for 5 mins before acetaldehyde addition by continuous spectrometric assay relative to control. In outline:
(§2)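 IC50 is the concentration giving 50% inhibition of the human recombinant isoform. Compounds with no significant inhibition at 25 μM were listed as not active and had no IC50 determined.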

In assay [5] the target is T5, Aldehyde dehydrogenase 1A1 (Homo sapiens, UniProt P00352).
T5 sequence (P00352 whole entry): T1 sequence (whole entry)
The assay can be described thus: Inhibition of human recombinant ALDH1A1 pre-incubated for 5 mins before acetaldehyde addition by continuous spectrometric assay relative to control. In outline: as §2

The target in assay [6] is T6, Retinal dehydrogenase 2 (Homo sapiens, UniProt O94788).
T6 sequence (O94788 whole entry): T2 sequence (whole entry)
The assay can be described thus: Inhibition of human recombinant ALDH1A2 pre-incubated for 5 mins before acetaldehyde addition by continuous spectrometric assay relative to control. In outline:
as §2

For assay [7], the target named is T5, Aldehyde dehydrogenase 1A1. The assay is described as follows: Competitive inhibition of human recombinant ALDH1A1 pre-incubated for 5 mins before acetaldehyde addition by continuous spectrometric assay relative to control.
The target of assay [8] is T4, Retinaldehyde dehydrogenase 3. The assay can be described thus: Competitive inhibition of human recombinant ALDH1A3 pre-incubated for 5 mins before acetaldehyde addition by continuous spectrometric assay relative to control.
Assay [9] concerns the target T6, Retinal dehydrogenase 2. The assay can be described thus: Competitive inhibition of human recombinant ALDH1A2 pre-incubated for 5 mins before acetaldehyde addition by continuous spectrometric assay relative to control.
For a further assay, the system named is U-87 MG. The assay is described as follows: Antiproliferative activity against human U87MG cells assessed as reduction in cell vitality at 100 nM to 10 uM incubated for 72 hrs by MTT assay. The assay is classed as functional, cell-based. Particulars: U-87MG ATCC. A general note: Tetrazolium assays rely on reduction of a dye to a coloured formazan, in cell work by metabolically active cells.

Structures are written as SMILES. The source made the active and inactive calls. The calls are words filed in the database; no cut-off is given here.

Take `c1ccc(-c2ccc(-c3cccn4cc(-c5ccccc5)nc34)cc2)cc1`: the Activity in [1], in assay [2] and in assay [3] was 75 to 100% in each case.
Usually IC50 stands for the concentration needed to halve the response being measured. Turning to `c1ccc(-c2cn3cccc(-c4ccccc4)c3n2)cc1`, the Activity in assay [1] was in the range of 75 to 100%; in [2], 50 to 75%; in assay [3], 50 to 75%. In addition, the half-inhibitory concentration (IC50) in assay [4] is 80.6 µM; in [5], “Not Active”; at Retinal dehydrogenase 2 [6] (read-out: IC50) it was 61.4 µM.
Turning to `COC(=O)c1ccc(-c2cccn3cc(-c4ccc(OC)cc4)nc23)cc1`, the Activity in [1] is 75 to 100%; in assay [2], 75 to 100%; in assay [3], 50 to 75%.
Take `Cc1ccc(-c2cn3cccc(-c4ccc(Cl)cc4)c3n2)cc1`: the Activity was 75 to 100% in [1], 75 to 100% in [2] and 50 to 75% in assay [3].
In the case of `CC(C)Cc1ccc(-c2cccn3cc(-c4ccccc4)nc23)cc1`, the Activity in [1] lay in the range of 50 to 75%; in assay [2], 75 to 100%; in assay [3], 75 to 100%.
On to `COc1cccc(-c2cn3cccc(-c4ccc(-c5ccccc5)cc4)c3n2)c1`, for which the Activity in [1], in assay [2] and in assay [3] was 75 to 100% in each case.
In the case of `COc1cccc(-c2cn3cccc(-c4ccc(Cl)cc4)c3n2)c1`, the Activity lay within 75 to 100% in [1], 50 to 75% in assay [2] and 50 to 75% in assay [3]. Besides, the IC50 in assay [4] was 4.3 µM; in [5], “Not Active”; at Retinal dehydrogenase 2 [6], “Not Active”.
In the case of `O=C(COc1ccc(-c2cccn3cc(-c4ccccc4)nc23)cc1)c1ccccc1`, the Activity in [1], in assay [2] and in assay [3] was 75 to 100% each time.
Broadly, the Ki is the dissociation constant of the complex between target and ligand, obtained from inhibition or displacement. For the molecule `COC(=O)c1ccc(-c2cccn3cc(-c4ccccc4)nc23)cc1`, the Ki in [7] stood at 79.5 µM; in assay [8], 0.12 µM; at Retinal dehydrogenase 2 [9], 0.92 µM. For the same molecule, the results for the Activity in assay [1], in assay [2] and in assay [3] were 75 to 100%, 25 to 50% and 0 to 25%, respectively. Moreover, the results for the IC50 (in assay [4]; in assay [5]; on Retinal dehydrogenase 2 [6]) were 0.66 µM, “Not Active” and “Not Active”, respectively.
`COc1cccc(-c2cn3cccc(-c4cc(OC)c(OC)c(OC)c4)c3n2)c1`: the Activity in assay [1], in [2] and in [3] was 75 to 100% throughout.
As to `Fc1ccc(-c2cccn3cc(-c4ccccc4)nc23)cc1`, the Activity was in the range of 75 to 100% in [1], 25 to 50% in [2] and 25 to 50% in [3]. The half-maximal inhibitory concentration (IC50) in assay [4] is 6 µM; in assay [5], “Not Active”; on Retinal dehydrogenase 2 [6], “Not Active”.
With `COc1cccc(-c2cn3cccc(-c4ccc(F)cc4)c3n2)c1`, the Activity lay within 75 to 100% in [1], 25 to 50% in assay [2] and 50 to 75% in assay [3]. In addition, the IC50 was 7.2 µM in assay [4], “Not Active” in [5] and “Not Active” at Retinal dehydrogenase 2 [6].
In the case of `COc1ccc(-c2cn3cccc(-c4ccc(F)cc4)c3n2)cc1`, the Activity in [1], in assay [2] and in [3] was 75 to 100% throughout.
Take `COc1ccc(-c2cn3cccc(-c4ccc(-c5ccccc5)cc4)c3n2)cc1`: the results for the Activity in [1], in [2] and in [3] were 50 to 75%, 75 to 100% and 75 to 100%, respectively.
For `Cc1ccc(-c2cn3cccc(-c4ccc(F)cc4)c3n2)cc1`, the Activity in assay [1] lay within 75 to 100%; in [2] it was 50 to 75%; in assay [3], 75 to 100%.
In the case of `Cc1ccc(-c2cn3cccc(-c4ccccc4)c3n2)cc1`, the Activity in assay [1] lay in the range of 75 to 100%; in [2] it was 50 to 75%; in assay [3], 50 to 75%.
For `COc1ccc(-c2cn3cccc(-c4cc(OC)cc(OC)c4)c3n2)cc1`, the Activity in assay [1], in [2] and in [3] was 75 to 100% each time.
Consider `Clc1ccc(-c2cccn3cc(-c4ccccc4)nc23)cc1`, for which the Ki was 168 µM in assay [7], 8.7 µM in assay [8] and 27.6 µM at Retinal dehydrogenase 2 [9]. For the same molecule, the Activity in assay [1] lay in the range of 75 to 100%; in assay [2] it was 50 to 75%; in [3] it was 50 to 75%. Besides, the outcome with U-87 MG was Active. The concentration for half-maximal inhibition (IC50) in assay [4] stood at 5.5 µM; in assay [5] (read-out: IC50), 168 µM; at Retinal dehydrogenase 2 [6] (read-out: IC50), 27.6 µM.
For the molecule `COc1ccc(-c2cn3cccc(-c4cc(OC)c(OC)c(OC)c4)c3n2)cc1`, the Activity in assay [1], in [2] and in [3] was 75 to 100% throughout.
With `COc1ccc(-c2cn3cccc(-c4ccc(Cl)cc4)c3n2)cc1`, the Activity in assay [1], in assay [2] and in assay [3] was 75 to 100% in each case.
